Test [1] is described as follows: Inhibition of microbial xanthine oxidase by spectrophotometry. The method in brief:
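Enzyme source: for line 2, supernatant of centrifuged rat liver homogenate stored at −80 °C; for line 1, commercial microbial XO run the same way. Mix of 50 mM potassium phosphate pH 7.5, 0.3 mM EDTA and enzyme. Reaction started with xanthine substrate plus test compound. Protein by Lowry, BSA standard.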

For test [2], the target named is Xanthine dehydrogenase/oxidase (Rattus norvegicus, UniProt P22985). Briefly: Inhibition of rat liver xanthine oxidase by spectrophotometry. The method in brief:
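Enzyme source: for line 2, supernatant of centrifuged rat liver homogenate stored at −80 °C; for line 1, commercial microbial XO run the same way. Mix of 50 mM potassium phosphate pH 7.5, 0.3 mM EDTA and enzyme. Reaction started with xanthine substrate plus test compound. Uric acid read at 292 nm at 10 min intervals, ambient temperature. % inhibition versus control without compound; triplicates. Protein by Lowry, BSA standard.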

Test [3] deals with Xanthine dehydrogenase/oxidase (Bos taurus, UniProt P80457). Briefly: Inhibition of bovine milk xanthine oxidase by spectrophotometry.

SMILES strings stand for the structures.

Sequence of Xanthine dehydrogenase/oxidase (Rattus norvegicus, UniProt P22985) (P22985 whole entry): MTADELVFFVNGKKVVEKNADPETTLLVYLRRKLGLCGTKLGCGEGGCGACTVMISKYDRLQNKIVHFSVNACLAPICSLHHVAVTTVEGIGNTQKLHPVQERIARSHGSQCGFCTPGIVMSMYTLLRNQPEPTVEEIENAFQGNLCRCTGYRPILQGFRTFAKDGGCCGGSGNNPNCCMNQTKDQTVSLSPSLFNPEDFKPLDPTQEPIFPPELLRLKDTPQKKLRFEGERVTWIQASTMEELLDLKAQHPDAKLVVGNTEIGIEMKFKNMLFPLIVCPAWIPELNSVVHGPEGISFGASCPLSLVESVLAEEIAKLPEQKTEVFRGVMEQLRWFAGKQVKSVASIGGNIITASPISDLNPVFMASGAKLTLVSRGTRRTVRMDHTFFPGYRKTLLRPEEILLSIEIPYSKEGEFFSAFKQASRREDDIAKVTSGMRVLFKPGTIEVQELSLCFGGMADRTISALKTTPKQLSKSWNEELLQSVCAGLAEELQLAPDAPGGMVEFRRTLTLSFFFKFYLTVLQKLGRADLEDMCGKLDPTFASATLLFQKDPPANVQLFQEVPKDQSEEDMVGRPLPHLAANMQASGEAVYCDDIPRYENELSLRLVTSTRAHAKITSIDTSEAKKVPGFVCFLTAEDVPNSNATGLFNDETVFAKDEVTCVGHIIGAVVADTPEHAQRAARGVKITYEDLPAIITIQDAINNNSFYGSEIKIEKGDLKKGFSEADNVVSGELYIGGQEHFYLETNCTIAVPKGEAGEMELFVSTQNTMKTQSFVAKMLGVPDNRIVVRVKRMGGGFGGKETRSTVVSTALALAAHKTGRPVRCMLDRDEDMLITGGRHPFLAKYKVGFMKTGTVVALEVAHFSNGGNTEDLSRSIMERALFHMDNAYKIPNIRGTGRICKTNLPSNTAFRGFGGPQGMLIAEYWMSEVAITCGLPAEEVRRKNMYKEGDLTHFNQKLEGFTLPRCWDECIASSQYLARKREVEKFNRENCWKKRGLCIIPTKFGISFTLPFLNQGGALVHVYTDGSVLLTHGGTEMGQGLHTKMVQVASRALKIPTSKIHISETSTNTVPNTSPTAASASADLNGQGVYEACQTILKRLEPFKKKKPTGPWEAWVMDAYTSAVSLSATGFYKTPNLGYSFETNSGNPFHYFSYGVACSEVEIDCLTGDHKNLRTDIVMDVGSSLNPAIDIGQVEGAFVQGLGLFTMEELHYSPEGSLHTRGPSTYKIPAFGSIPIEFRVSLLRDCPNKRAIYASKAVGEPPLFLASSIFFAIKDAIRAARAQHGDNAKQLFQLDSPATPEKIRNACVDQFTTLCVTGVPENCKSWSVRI
Sequence of Xanthine dehydrogenase/oxidase (Bos taurus, UniProt P80457) (P80457 whole entry): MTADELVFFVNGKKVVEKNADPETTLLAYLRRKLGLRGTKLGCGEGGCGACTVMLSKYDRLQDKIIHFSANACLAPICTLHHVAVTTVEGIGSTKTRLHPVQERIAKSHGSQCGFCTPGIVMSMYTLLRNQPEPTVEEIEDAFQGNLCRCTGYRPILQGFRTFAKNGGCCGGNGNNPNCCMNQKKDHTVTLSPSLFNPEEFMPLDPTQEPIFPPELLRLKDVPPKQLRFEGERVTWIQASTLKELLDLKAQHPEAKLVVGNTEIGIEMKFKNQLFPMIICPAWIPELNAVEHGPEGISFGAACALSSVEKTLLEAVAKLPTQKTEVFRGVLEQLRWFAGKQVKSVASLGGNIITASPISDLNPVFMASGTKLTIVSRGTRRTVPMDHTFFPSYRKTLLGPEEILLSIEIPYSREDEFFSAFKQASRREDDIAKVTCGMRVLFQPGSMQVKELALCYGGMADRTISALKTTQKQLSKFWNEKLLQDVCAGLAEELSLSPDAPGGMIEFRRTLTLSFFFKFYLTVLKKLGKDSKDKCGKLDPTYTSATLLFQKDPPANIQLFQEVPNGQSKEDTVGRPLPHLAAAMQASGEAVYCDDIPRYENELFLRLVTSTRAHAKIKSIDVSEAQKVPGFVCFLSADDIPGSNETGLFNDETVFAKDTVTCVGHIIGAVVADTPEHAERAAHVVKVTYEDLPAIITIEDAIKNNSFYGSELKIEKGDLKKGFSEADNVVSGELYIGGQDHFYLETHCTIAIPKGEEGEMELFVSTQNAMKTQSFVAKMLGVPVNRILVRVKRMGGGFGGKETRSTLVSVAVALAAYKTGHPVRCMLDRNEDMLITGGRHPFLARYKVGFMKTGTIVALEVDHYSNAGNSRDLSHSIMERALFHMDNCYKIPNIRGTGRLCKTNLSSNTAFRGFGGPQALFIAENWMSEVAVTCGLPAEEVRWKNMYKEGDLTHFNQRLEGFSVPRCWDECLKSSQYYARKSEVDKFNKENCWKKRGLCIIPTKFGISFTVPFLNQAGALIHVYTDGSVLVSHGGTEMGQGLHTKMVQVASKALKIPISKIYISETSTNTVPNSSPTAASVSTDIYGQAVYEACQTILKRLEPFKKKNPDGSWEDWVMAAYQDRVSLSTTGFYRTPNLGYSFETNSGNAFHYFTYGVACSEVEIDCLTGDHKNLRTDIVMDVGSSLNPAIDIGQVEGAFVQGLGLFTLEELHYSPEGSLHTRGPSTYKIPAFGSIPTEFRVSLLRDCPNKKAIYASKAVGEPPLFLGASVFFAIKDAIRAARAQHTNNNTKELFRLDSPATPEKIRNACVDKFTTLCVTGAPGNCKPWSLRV

The IC50 is the concentration that inhibits the measured activity by half. Lower therefore signals greater potency. `Cc1cc(=O)n2nc(COc3ccc(Cl)cc3)sc2n1`: the results for the IC50 in test [1], in test [2] and in test [3] were 423 nM, 449 nM and 461 nM, respectively.
As for `COc1ccc(OCc2nn3c(=O)cc(C)nc3s2)cc1`, the IC50 in test [1] worked out at 269 nM; in test [2], 289 nM; in test [3] it was 269 nM.
On to `Cc1cc(=O)n2nc(COc3ccccc3Br)sc2n1`, for which the results for the IC50 in test [2] and in test [3] were 413 nM and 603 nM, respectively.
Regarding `Cc1cc(=O)n2nc(COc3ccccc3C)sc2n1`, the IC50 in test [1] came to 346 nM; in test [2], 362 nM; in test [3] it was 326 nM.
The corresponding values for `Cc1cc(=O)n2nc(COc3ccccc3Cl)sc2n1` are 1820 nM, 1830 nM and 1650 nM.
Taken in the same sequence, the figures for `Cc1cc(=O)n2nc(COc3ccc(Cl)c(C)c3)sc2n1` were 596 nM, 623 nM and 634 nM.
Taken in the same sequence, the figures for `Cc1cccc(OCc2nn3c(=O)cc(C)nc3s2)c1` were 1110 nM, 1070 nM and 1030 nM.
`Cc1cc(=O)n2nc(COc3ccc(F)cc3)sc2n1` registered an IC50 in test [1] of 2240 nM.
With `Cc1cc(=O)n2nc(COc3ccc([N+](=O)[O-])cc3)sc2n1`, the IC50 in test [2] was 2030 nM; in test [3], 2500 nM.
As to `Cc1ccc(OCc2nn3c(=O)cc(C)nc3s2)c(C)c1`, the figures for the IC50 in test [1], in test [2] and in test [3] were 1730 nM, 1760 nM and 1800 nM, respectively.
Regarding `Cc1cc(=O)n2nc(COc3ccccc3F)sc2n1`, 590 nM corresponded to half-maximal inhibition in test [2] (IC50).
`Cc1ccc(OCc2nn3c(=O)cc(C)nc3s2)cc1`: the IC50 in test [1] was 834 nM; in test [2] it was 1020 nM.
In test [2], `Cc1cc(=O)n2nc(COc3cccc(Cl)c3)sc2n1` gave an IC50 of 6180 nM.
On the same count and under the same terms, the figure for `Cc1cc(=O)n2nc(COc3cccc(Br)c3)sc2n1` is 2560 nM.
Take `Cc1cc(=O)n2nc(COc3cccc(F)c3)sc2n1`: the IC50 worked out at 1660 nM in test [1] and 1980 nM in test [2].
With `Cc1cc(=O)n2nc(COc3ccccc3)sc2n1`, half-maximal inhibition in test [2] (IC50) required 555 nM.

The values above are taken from ChEMBL document CHEMBL1641429, “Synthesis and xanthine oxidase inhibitory activity of 7-methyl-2-(phenoxymethyl)-5H-[1,3,4]thiadiazolo[3,2-a]pyrimidin-5-one derivatives” (Bioorg Med Chem, 2011).
